High-throughput results (PubChem BioAssay)
CAL PDZ FP-1 – inhibitors of human CAL PDZ peptide binding; 300,000 compounds, 0.92% hits; purified CAL PDZ, TMR-peptide fluorescence polarization, 1 h; AID 602252; inhibition, % at 24.9 µM;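 active means mean inhibition of at least 30% with at least half of replicates also reaching 30%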;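 further: 0% = DMSO neutral control and 100% = excess unlabeled competitor peptide PRC23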
ARNT-TACC3 inh – disrupts binding between human ARNT and TACC3; Q9Y6A5; AlphaScreen His-ARNT PAS-B/GST-TACC3 binding, luminescence; TACC3 fragment carries E629A point mutation; inhibition, % at 9.99 µM; 390,000 compounds, 0.66% hits; AID 623870;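 active means mean inhibition of replicates at least 50% and at least half of replicates each reaching 50%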;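 further: 0% = complete ARNT plus TACC3 wells and 100% = ARNT alone without TACC3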
CAL PDZ FP-2 – inhibitors of human CAL PDZ peptide binding | Q9HD26 | purified CAL PDZ, TMR-peptide fluorescence polarization, 1 h | inhibition, % at 20 µM | 330,000 compounds, 0.02% hits | AID 504414;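 active means highest replicate inhibition of at least 40%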;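 further: plate controls were DMSO neutral control wells for no effect and unlabeled competitor peptide control wells for full effect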
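Read-out basis: mP drop reported as inhibition | Assay system: Tagged CAL PDZ protein CerCALP, purified | Benchmarks: Unlabelled peptide for full inhibition, DMSO wells as neutral | Schedule: 1 h incubation at room temperature before polarization reading | Buffer or medium: Sodium phosphate/NaCl buffer pH 7.4 with TCEP, IgG, Thesit | Doses: Single point, 20 µM | Measured by: Fluorescence polarization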
* = called active by the depositor; x = no result shown; + = active, no number. The list is not random: actives were taken first. Their share in the collection is about 1.2%.

SMILES	CAL PDZ FP-1	ARNT-TACC3 inh	CAL PDZ FP-2
CO[C@H]1CN(C)C(=O)c2ccc(NC(=O)NC(C)C)cc2OC[C@H](C)N(Cc2ccccc2)C[C@@H]1C	x	3.6	x
COc1ccc(CNC(=O)CN2C(=O)NC(C)(c3cccc4ccccc34)C2=O)cc1OC (stereo not drawn)	41.3*	1.1	-1.5
CCCC(=O)Nc1ccc2c(c1)OC[C@@H](C)N(S(=O)(=O)c1cn(C)cn1)C[C@H](C)[C@H](OC)CN(C)C2=O	x	-2.2	x
O=C(c1cc(-c2ccc(Cl)cc2Cl)on1)N1CCCCCC1	4.2	x	-1.5
CN(C)C(=O)C[C@H]1CC[C@H](NC(=O)NC2CCCCC2)[C@@H](CO)O1	x	-10.1	x
CCN(CC(=O)Nc1c(F)cccc1F)C(=O)C1CC(=O)N(CCc2ccccc2)C1 (stereo not drawn)	-3.7	-2.9	-1.8
CC(C)C#Cc1cnc2c(c1)C(=O)N([C@H](C)CO)C[C@H](C)[C@@H](CN(C)Cc1ccccc1)O2	x	-1.7	x
C[C@@H]1CN([C@H](C)CO)C(=O)c2cc(NC(=O)C3CCCCC3)ccc2O[C@@H](C)CCCCO[C@H]1CN(C)C(=O)c1ccncc1	x	-11.7	x
O=C(c1ccc(S(=O)(=O)N2CCCC2)cc1)N1CCCCCC1	66.9*	-8.6	-1.3
O=C(/C=C/c1ccc(F)cc1)NC(=S)Nc1ccccc1	-3.6	-33.4	-1.2
CN1CCN(C(=O)C[C@@H]2CC[C@H](NC(=O)Cc3ccccn3)[C@H](CO)O2)CC1	x	6.7	x
C[C@@H]1CCCCO[C@H](CN(C)C(=O)c2ccccc2)[C@@H](C)CN([C@@H](C)CO)C(=O)c2cc(NC(=O)Nc3ccc(F)cc3)ccc2O1	x	3.2	x
O=C(CCC(=O)Nc1ccc(F)cc1)N/N=C/c1ccccc1O	-4.0	31.0	-2.4
C[C@H]1CCCCO[C@@H](CN(C)C(=O)NC2CCCCC2)[C@@H](C)CN([C@@H](C)CO)C(=O)c2cc(NC(=O)Nc3cccc4ccccc34)ccc2O1	x	-6.8	x
O=C(CCc1ccccc1O)N/N=C/c1ccc(Sc2cccc3cccnc23)o1	-3.6	66.0*	-1.9
CCCCC#Cc1ccc(C(=O)NNC(=O)Nc2cc(Cl)cc(Cl)c2)o1	30.2*	0.0	0.0
O=C(NCCCN1CCOCC1)C(=O)NCC1OCCN1S(=O)(=O)c1ccc(F)cc1 (stereo not drawn)	-3.9	8.7	-3.3
CC(C)(C)C1=Nn2c(nnc2-c2ccccc2F)SC1	x	-9.8	-1.4
C=CC[C@@]1(C(=O)N2CCOCC2)N=C(c2ccc(OCCCO)cc2)O[C@@H]1c1ccccc1	x	-12.1	x
Cc1cccc(C(=O)Nc2ccc(C(=O)/C=C/c3cccnc3)cc2)c1	0.3	5.3	-1.0
O=S(=O)(Nc1nccs1)c1ccc(Br)cc1	-2.7	-6.3	-2.6
CCN(CC)CCC(c1ccc(N(C)C)cc1)c1c(OC)cc(OC)c2c(-c3ccccc3)cc(=O)oc12 (stereo not drawn)	2.4	38.6*	0.8
N#CC1(NC(=O)COC(=O)c2cc(=O)[nH]c3ccccc23)CCCCC1	32.3*	-19.5	-1.7
O=C(OCC(=O)N1CCCc2ccccc21)c1cc(S(=O)(=O)N2CCOCC2)ccc1O	64.6*	x	0.1
Cc1cc(=O)nc2c3ccccc3n(C(C)C(=O)Nc3cc(F)ccc3F)n12 (stereo not drawn)	4.1	20.3	-0.4
SMILES	CAL PDZ FP-1	ARNT-TACC3 inh	CAL PDZ FP-2
N#Cc1ccc(NC(=O)NN2CCCCCC2)cc1	82.2*	-1.9	-0.3
CCOC(=O)C1(CCCc2ccccc2)CCN(C(=O)CCc2cnn(C)c2)CC1	0.3	x	-2.4
O=C(COC(=O)c1cc(-c2ccco2)nc2ccccc12)NCc1ccccc1	-4.0	-6.6	x
O=C1CN(CC(=O)N2CCCCC2)c2ccccc2O1	0.4	22.4	-1.5
COc1ccc(/C=C/C(=O)NC(=S)NNC(=O)c2cnccn2)cc1	-2.8	61.4*	-0.1
C=CC(=O)NCc1ccc(-c2csnn2)cc1	56.7*	-10.3	1.0
CCC(=O)Oc1ccc(NC(=O)c2ccco2)cc1	0.3	-1.9	-0.1
COc1ccc(NC(=O)N[C@H]2CC[C@H](CCn3cc(-c4ccccc4)nn3)O[C@H]2CO)cc1	x	-10.7	x
CC(C)NC(=O)Nc1ccc2c(c1)C(=O)N(C)[C@H]1CC[C@@H](CC(=O)NC3CCCCC3)O[C@@H]1CO2	x	-1.1	x
COc1cc(-c2nnc(NC(=O)CS(=O)(=O)c3ccc(C)cc3)o2)cc(OC)c1OC	-0.7	45.3*	-3.1
C[C@@H]1CCCCO[C@@H](CN(C)Cc2ccc(C(F)(F)F)cc2)[C@@H](C)CN([C@@H](C)CO)C(=O)c2cc(NC(=O)CCCN(C)C)ccc2O1	x	0.5	x
Cc1cccc(C(O)(C(=O)NNc2ccc3ccccc3n2)c2cccc(C)c2)c1	1.3	-10.4	-1.1
NC(=S)N/N=C\c1ccccc1OCc1ccccc1	-1.9	-4.2	-1.3
CO[C@H]1CN(C)C(=O)c2ccc(NC(=O)NC(C)C)cc2OC[C@H](C)N(C(=O)CN(C)C)C[C@@H]1C	x	0.0	x
C[C@@H]1CN([C@@H](C)CO)C(=O)CCCn2nncc2CO[C@@H]1CN(C)CC1CCCC1	x	-9.5	x
O=C1CN(C(=O)COC(=O)C23CC4CC(CC(O)(C4)C2)C3)c2ccccc2N1	38.7*	-0.2	0.0
O=C(Cn1cc2c(n1)CCCC2)N1CCOCC1	-1.5	x	-0.4
Cc1ccc(-c2cnc(N)n2C)cc1C	-3.9	63.1*	-0.9
COc1cc(N(C)C)ccc1C=c1c2ccccc2n2c1cc(-c1ccccc1)[n+]2C	-14.7	40.8*	37.9
Cc1c(NC(=O)CSc2ccccc2F)c(=O)n(-c2ccccc2)n1C	-1.9	-5.0	-0.6
O=C(COC(=O)c1cc(=O)[nH]c2ccccc12)Nc1ccc(Cl)c(S(=O)(=O)N2CCOCC2)c1	-7.5	8.9	-5.4
COc1ccc(CNC(=O)C2CCN(S(=O)(=O)c3cccc4nsnc34)CC2)cc1	37.0*	-6.6	-0.8
Cc1noc(C)c1NC(=O)Nc1ccc2c(c1)CC(=O)N([C@H](C)CO)C[C@H](C)[C@H](CN(C)C(=O)Nc1c(C)noc1C)O2	x	-4.1	x
CCN1[C@@H]2c3ccc(-c4ccccc4)c(=O)n3C[C@H]1[C@H](CO)[C@H]2C(=O)NCCCN1CCOCC1	x	1.8	x
O=C(C[C@H]1CC[C@H]2[C@@H](COC[C@@H](O)CN2Cc2cccc(-c3ccncc3)c2)O1)N1CCN(c2ccccc2)CC1	x	11.3	x
Cc1cccc(NC(=O)N2CCC(NC(=O)c3ccco3)CC2)c1	0.9	-5.4	x
COC(=O)c1cn(NC(=O)c2cnccn2)c(=O)c2ccccc12	0.1	63.0*	0.6
O=C1c2ccsc2SCCN1Cc1ccc(F)cc1	38.6*	9.4	x
O=C(N/N=C/c1cccnc1)c1cccc(Cl)c1	-7.4	-0.8	-0.1
O=C(CN1C(=O)NC2(CCc3ccccc32)C1=O)Nc1cccc(Cl)c1 (stereo not drawn)	-2.9	-3.6	-0.8
